Laboratory results taken from ChEMBL document CHEMBL5260844, “Optimization of PDE3A Modulators for SLFN12-Dependent Cancer Cell Killing” (ACS Med Chem Lett, 2019).
Active and inactive are the calls of the source. The calls are words filed in the database; no cut-off is given here.

Key:
[1] = test system: HeLa; assay: Cytotoxicity against human HeLa cells assessed as cell growth inhibition measured after 48 hrs by […] reagent based assay; assay type: functional
[2] = Microsomal stability in human liver microsomes assessed as parent compound remaining measured after 1 hr in presence of NADPH by UHPLC-MS analysis; assay type: ADME, Microsome; conditions: read-out: Stability
Outline: (§1)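 Test compound incubated with human or mouse liver microsomes. Percent remaining at 1 h reported as the average of three values.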

[3] = Microsomal stability in mouse liver microsomes assessed as parent compound remaining at 1 uM measured after 1 hr in presence of NADPH by UHPLC-MS analysis; assay type: ADME, Microsome; conditions: read-out: Stability; outline: as §1
[4] = Plasma protein binding in human incubated for 5 hrs by UPLC-MS method; assay type: ADME, cell-free; conditions: read-out: PPB (converted)
Outline: (§2)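 Plasma protein binding, human and mouse, reported as % bound, average of three values.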

[5] = Plasma protein binding in mouse incubated for 5 hrs by UPLC-MS method; assay type: ADME, cell-free; conditions: read-out: PPB (converted); outline: as §2
[6] = Stability in human plasma assessed as parent compound remaining after 5 hrs; assay type: ADME, cell-free; conditions: read-out: Stability
Outline: (§3)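 Human or mouse plasma incubation. Percent parent remaining at 5 h, average of three values.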

[7] = Stability in mouse plasma assessed as parent compound remaining after 5 hrs; assay type: ADME, cell-free; conditions: read-out: Stability; outline: as §3
[8] = test system: A549; assay: Cytotoxicity against human A549 cells assessed as cell growth inhibition upto 10 uM measured after 3 days by […] reagent based assay; conditions: time 72.0 hrs
[9] = test system: SK-MEL3; assay: Cytotoxicity against human SK-MEL3 cells assessed as cell growth inhibition upto 10 uM measured after 48 hrs by […] reagent based assay; assay type: functional; conditions: SK-MEL3, 48 h
[10] = test system: HCT-116; assay: Cytotoxicity against human HCT-116 cells assessed as cell growth inhibition upto 10 uM measured after 48 hrs by […] reagent based assay; assay type: functional
Outline: (§4)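 Counterscreen viability assay in HCT116 colorectal cancer cells and IMR90 normal lung fibroblasts, run alongside DNMDP-sensitive lines.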

[11] = test system: IMR-90; assay: Cytotoxicity against human IMR-90 cells assessed as cell growth inhibition upto 10 uM measured after 48 hrs by […] reagent based assay; assay type: functional; outline: as §4
[12] = biological target: cGMP-inhibited 3',5'-cyclic phosphodiesterase 3A (Homo sapiens, UniProt Q14432); assay: Inhibition of human N-terminal His-GST-tagged recombinant PDE3A (669-end residues) using fluorescent labelled cAMP as substrate
[13] = biological target: cGMP-inhibited 3',5'-cyclic phosphodiesterase 3B (Homo sapiens, UniProt Q13370); assay: Inhibition of human recombinant PDE3B
[14] = biological target: Ribonuclease SLFN12 (Homo sapiens) (UniProt Q8IYM2); assay: Stabilization of PDE3A/V5-epitope tagged SLFN12 interaction in human HeLa cells at 10 uM incubated for 8 hrs by immunoblotting analysis; assay type: cell-based
Outline: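 HeLa cells transfected with a plasmid expressing V5-tagged SLFN12, then exposed to 10 µM compound for 8 h. Lysates immunoprecipitated with anti-PDE3A antibody for endogenous PDE3A. Co-precipitated SLFN12-V5 detected by immunoblot with anti-V5 antibody.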

[15] = Selectivity ratio, ratio of IC50 for human PDE3A to EC50 for cytotoxicity against human HeLa cells
[16] = Selectivity ratio, ratio of IC50 for human PDE3B to EC50 for cytotoxicity against human HeLa cells

Chain of cGMP-inhibited 3',5'-cyclic phosphodiesterase 3A (Q14432 whole entry): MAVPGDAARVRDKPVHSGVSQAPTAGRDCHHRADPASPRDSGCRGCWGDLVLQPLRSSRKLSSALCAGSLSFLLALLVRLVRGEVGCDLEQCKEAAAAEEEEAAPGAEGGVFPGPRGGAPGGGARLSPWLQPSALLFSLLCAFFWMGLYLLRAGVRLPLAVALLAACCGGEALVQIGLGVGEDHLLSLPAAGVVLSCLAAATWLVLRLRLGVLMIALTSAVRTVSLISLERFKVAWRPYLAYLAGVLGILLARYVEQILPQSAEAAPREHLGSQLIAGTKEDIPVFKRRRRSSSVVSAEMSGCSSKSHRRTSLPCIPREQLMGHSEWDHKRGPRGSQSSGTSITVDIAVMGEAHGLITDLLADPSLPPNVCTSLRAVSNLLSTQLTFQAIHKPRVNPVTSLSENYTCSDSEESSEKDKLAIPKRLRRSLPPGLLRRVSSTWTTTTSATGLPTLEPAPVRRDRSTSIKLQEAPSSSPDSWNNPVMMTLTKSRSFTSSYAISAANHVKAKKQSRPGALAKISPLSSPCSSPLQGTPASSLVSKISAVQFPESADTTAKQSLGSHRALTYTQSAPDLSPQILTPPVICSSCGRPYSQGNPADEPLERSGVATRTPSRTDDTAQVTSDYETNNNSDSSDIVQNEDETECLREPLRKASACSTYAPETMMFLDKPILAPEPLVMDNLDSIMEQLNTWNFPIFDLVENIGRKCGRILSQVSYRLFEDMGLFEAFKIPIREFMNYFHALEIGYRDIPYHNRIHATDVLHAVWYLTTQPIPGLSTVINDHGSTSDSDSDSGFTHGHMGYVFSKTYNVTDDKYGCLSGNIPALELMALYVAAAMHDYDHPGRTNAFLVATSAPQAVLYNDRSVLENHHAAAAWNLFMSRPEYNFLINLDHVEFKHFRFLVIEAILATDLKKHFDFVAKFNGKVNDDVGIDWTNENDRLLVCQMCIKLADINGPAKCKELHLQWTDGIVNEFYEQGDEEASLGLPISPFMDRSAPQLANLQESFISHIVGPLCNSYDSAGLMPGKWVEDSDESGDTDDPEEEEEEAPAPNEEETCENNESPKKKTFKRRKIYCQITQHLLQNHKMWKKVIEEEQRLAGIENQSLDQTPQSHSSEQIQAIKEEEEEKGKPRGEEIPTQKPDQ
Chain of cGMP-inhibited 3',5'-cyclic phosphodiesterase 3B (Q13370 whole entry): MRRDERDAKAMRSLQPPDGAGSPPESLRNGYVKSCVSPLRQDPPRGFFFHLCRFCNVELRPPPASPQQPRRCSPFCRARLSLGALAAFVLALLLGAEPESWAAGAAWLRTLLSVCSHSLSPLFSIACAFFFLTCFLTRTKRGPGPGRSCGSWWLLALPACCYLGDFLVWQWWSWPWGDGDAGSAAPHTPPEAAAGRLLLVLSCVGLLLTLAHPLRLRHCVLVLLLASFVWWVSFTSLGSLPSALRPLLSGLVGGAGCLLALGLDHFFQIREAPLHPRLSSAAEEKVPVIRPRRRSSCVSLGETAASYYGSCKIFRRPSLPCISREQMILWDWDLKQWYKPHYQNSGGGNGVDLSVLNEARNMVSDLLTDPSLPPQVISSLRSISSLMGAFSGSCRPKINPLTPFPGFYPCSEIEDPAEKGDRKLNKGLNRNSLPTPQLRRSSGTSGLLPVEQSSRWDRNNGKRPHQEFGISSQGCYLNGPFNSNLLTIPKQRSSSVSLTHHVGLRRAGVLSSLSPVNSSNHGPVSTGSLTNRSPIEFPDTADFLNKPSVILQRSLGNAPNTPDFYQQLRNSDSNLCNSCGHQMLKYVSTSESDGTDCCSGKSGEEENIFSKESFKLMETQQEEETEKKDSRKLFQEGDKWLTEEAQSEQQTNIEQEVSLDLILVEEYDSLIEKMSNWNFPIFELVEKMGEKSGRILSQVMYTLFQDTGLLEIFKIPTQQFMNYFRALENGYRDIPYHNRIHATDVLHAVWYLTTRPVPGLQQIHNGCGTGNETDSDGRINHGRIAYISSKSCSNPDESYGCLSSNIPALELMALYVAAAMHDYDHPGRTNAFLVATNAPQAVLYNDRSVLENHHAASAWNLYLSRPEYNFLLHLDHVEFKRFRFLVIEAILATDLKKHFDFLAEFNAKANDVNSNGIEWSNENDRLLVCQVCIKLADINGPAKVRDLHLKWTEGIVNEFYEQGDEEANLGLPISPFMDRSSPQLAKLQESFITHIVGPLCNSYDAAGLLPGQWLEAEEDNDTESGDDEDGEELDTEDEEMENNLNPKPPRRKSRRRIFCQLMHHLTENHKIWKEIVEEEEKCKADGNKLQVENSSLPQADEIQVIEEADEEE
Chain of Ribonuclease SLFN12 (Homo sapiens) (Q8IYM2 whole entry): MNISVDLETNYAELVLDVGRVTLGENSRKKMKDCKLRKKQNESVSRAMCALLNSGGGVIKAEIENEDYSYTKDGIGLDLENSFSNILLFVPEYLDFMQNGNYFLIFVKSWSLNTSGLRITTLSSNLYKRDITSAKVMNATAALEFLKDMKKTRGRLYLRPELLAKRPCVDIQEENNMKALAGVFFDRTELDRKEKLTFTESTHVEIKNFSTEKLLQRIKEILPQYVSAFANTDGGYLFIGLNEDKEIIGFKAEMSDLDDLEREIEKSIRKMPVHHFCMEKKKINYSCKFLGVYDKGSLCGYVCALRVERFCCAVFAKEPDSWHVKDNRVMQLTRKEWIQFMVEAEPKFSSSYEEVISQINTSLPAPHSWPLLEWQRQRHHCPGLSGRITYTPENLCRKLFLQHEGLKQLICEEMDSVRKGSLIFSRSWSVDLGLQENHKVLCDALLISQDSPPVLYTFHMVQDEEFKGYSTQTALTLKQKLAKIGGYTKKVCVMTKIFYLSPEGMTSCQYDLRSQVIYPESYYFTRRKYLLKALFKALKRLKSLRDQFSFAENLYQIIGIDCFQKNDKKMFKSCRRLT

CCN(CC)c1ccc(C2=NNC(=O)CC2C)cc1 (racemic)
EC50 [1]: 8.8 nM | remaining at 1 h [2]: 89% | remaining at 1 h, 1 µM [3]: 26% | fraction unbound at 5 h [4]: 0.1 | fraction unbound at 5 h [5]: 0.1 | remaining at 5 h [6]: 104% | remaining at 5 h [7]: 96% | Activity [8]: inactive

CC1CC(=O)NN=C1c1ccc(F)c(F)c1 (racemic)
EC50 [1]: 64 nM | remaining at 1 h [2]: 108% | remaining at 1 h, 1 µM [3]: 82% | fraction unbound at 5 h [4]: 0.44 | fraction unbound at 5 h [5]: 0.48 | remaining at 5 h [6]: 93% | remaining at 5 h [7]: 96% | Activity [8]: inactive

CCN(CC)c1ccc(C2=NNC(=O)C[C@H]2C)cc1
EC50 [1]: 3.3 nM | Activity [8]: inactive

CC(=O)Nc1ccc(C2=NNC(=O)C[C@H]2C)cc1[N+](=O)[O-]
EC50 [9]: 4.2 nM | Activity [10]: inactive | EC50 [1]: 4.9 nM | Activity [11]: inactive | Activity [8]: inactive

Cc1nc2cc(C3=NNC(=O)C[C@H]3C)ccc2[nH]1
EC50 [1]: > 1000 nM | Activity [8]: inactive

C[C@@H]1CC(=O)NN=C1c1ccc(N2CCOCC2)cc1
EC50 [1]: 13 nM | Activity [8]: inactive

CC(=O)Nc1ccc(C2=NNC(=O)C[C@H]2C)cc1C(C)=O
EC50 [1]: 130 nM | Activity [8]: inactive

C[C@@H]1CC(=O)NN=C1c1ccc(I)cc1
EC50 [1]: 7.1 nM | Activity [8]: inactive

CCN(CC)c1ccc(C2=NNC(=O)CC2C)cc1[N+](=O)[O-] (centres undefined)
EC50 [9]: 12 nM | Activity [10]: inactive | Activity [11]: inactive | IC50 [12]: 25 nM | IC50 [13]: 100 nM | Activity [14]: Active | remaining at 1 h [2]: 95% | remaining at 1 h, 1 µM [3]: 23% | fraction unbound at 5 h [4]: 0.13 | fraction unbound at 5 h [5]: 0.08 | remaining at 5 h [6]: 85% | remaining at 5 h [7]: 87% | Activity [8]: inactive

CCNc1ccc(C2=NNC(=O)C[C@H]2C)cc1
EC50 [1]: 71 nM | Activity [8]: inactive

CC1CC(=O)NN=C1c1ccc(N2CCOCC2)c(F)c1 (racemic)
EC50 [1]: 2.8 nM | remaining at 1 h [2]: 109% | remaining at 1 h, 1 µM [3]: 102% | fraction unbound at 5 h [4]: 0.43 | fraction unbound at 5 h [5]: 0.45 | remaining at 5 h [6]: 80% | remaining at 5 h [7]: 101% | Activity [8]: inactive

CCN(CC)c1ccc(C2=NNC(=O)C2(C)C)cc1
EC50 [1]: > 1000 nM | Activity [8]: inactive

CC(=O)Nc1ccc(C2=NNC(=O)C[C@H]2C)cc1
EC50 [1]: > 1000 nM | IC50 [12]: 24 nM | IC50 [13]: 16 nM | Activity [8]: inactive

C[C@@H]1CC(=O)NN=C1c1ccc(Cl)cc1
EC50 [9]: 29 nM | Activity [10]: inactive | EC50 [1]: 33 nM | Activity [11]: inactive | remaining at 1 h [2]: 81% | remaining at 1 h, 1 µM [3]: 92% | fraction unbound at 5 h [4]: 0.13 | fraction unbound at 5 h [5]: 0.19 | remaining at 5 h [6]: 93% | remaining at 5 h [7]: 86% | Activity [8]: inactive

C[C@@H]1CC(=O)NN=C1c1ccc(F)cc1
EC50 [1]: 410 nM | Activity [8]: inactive

C/C=C/c1ccc(C2=NNC(=O)C[C@H]2C)cc1
EC50 [1]: 8.8 nM | Activity [8]: inactive

C[C@@H]1CC(=O)NN=C1c1ccc(N)cc1
EC50 [1]: > 1000 nM | Activity [8]: inactive

C[C@H]1CC(=O)NN=C1c1ccc(N2CCOCC2)c(F)c1
Activity [10]: inactive | EC50 [1]: > 1000 nM | Activity [11]: inactive | Activity [8]: inactive

CC1(C)C(=O)NN=C1c1ccc(Cl)cc1
EC50 [1]: > 1000 nM | Activity [8]: inactive

C[C@@H]1CC(=O)NN=C1c1ccc(N2CCN(C)CC2)cc1
EC50 [9]: 684 nM | EC50 [1]: 310 nM | IC50 [12]: 2000 nM | IC50 [13]: 3500 nM | Ratio IC50/EC50 [15]: 2.4 | Ratio IC50/EC50 [16]: 2.4 | Activity [8]: inactive

CC(=O)Nc1ccc(C2=NNC(=O)C[C@H]2C)cc1Br
EC50 [1]: 21 nM | Activity [8]: inactive

CC(=O)Nc1ccc(C2=NNC(=O)C[C@H]2C)cc1Cl
EC50 [9]: 31 nM | EC50 [1]: 24 nM | IC50 [12]: 8 nM | IC50 [13]: 10 nM | Ratio IC50/EC50 [15]: 0.38 | Ratio IC50/EC50 [16]: 0.38 | Activity [8]: inactive

C[C@@H]1CC(=O)NN=C1c1ccc(-n2cnnc2)cc1
EC50 [1]: > 1000 nM | Activity [8]: inactive

CC1(C)C(=O)NN=C1c1ccc(N)cc1
EC50 [1]: > 1000 nM | Activity [8]: inactive

C[C@@H]1CC(=O)NN=C1c1ccc(C2=CCCCC2)cc1
EC50 [1]: 2.2 nM | Activity [8]: inactive

CC1CC(=O)NN=C1c1ccc(N2CCOCC2)cc1 (racemic)
EC50 [9]: 11 nM | Activity [10]: inactive | EC50 [1]: 36 nM | Activity [11]: inactive | IC50 [12]: 120 nM | IC50 [13]: 260 nM | Ratio IC50/EC50 [15]: 2.4 | Ratio IC50/EC50 [16]: 2.4 | remaining at 1 h [2]: 94% | remaining at 1 h, 1 µM [3]: 99% | fraction unbound at 5 h [4]: 0.53 | fraction unbound at 5 h [5]: 0.58 | remaining at 5 h [6]: 87% | remaining at 5 h [7]: 105% | Activity [8]: inactive

CC1(C)C(=O)NN=C1c1ccc(N2CCOCC2)cc1
EC50 [1]: > 1000 nM | Activity [8]: inactive

C#Cc1cc(C2=NNC(=O)C[C@H]2C)ccc1NC(C)=O
EC50 [1]: 65 nM | Activity [8]: inactive

C[C@@H]1CC(=O)NN=C1c1ccc(C2CCCCC2)cc1
Activity [10]: inactive | EC50 [1]: 7.7 nM | Activity [11]: inactive | Activity [8]: inactive

CCNc1ccc(C2=NNC(=O)C[C@H]2C)cc1[N+](=O)[O-]
EC50 [1]: 1.1 nM | Activity [8]: inactive

CCCc1ccc(C2=NNC(=O)C[C@H]2C)cc1
EC50 [1]: 16 nM | Activity [8]: inactive

C[C@H]1CC(=O)NN=C1c1ccc(F)c(F)c1
EC50 [1]: > 1000 nM | Activity [8]: inactive

CCN(CC)c1ccc(C2=NNC(=O)CC2C)cc1NC(C)=O (centres undefined)
EC50 [1]: > 1000 nM | Activity [8]: inactive

CCN(CC)c1ccc(C2=NNC(=O)C[C@H]2C)cc1[N+](=O)[O-]
EC50 [1]: 3.8 nM | Activity [8]: inactive

CCN1N=C(c2ccc(N(CC)CC)c([N+](=O)[O-])c2)C(C)CC1=O (racemic)
Activity [10]: inactive | EC50 [1]: > 1000 nM | Activity [11]: inactive | Activity [8]: inactive

CC(=O)Nc1ccc(C2=NNC(=O)C[C@H]2C)cc1N
EC50 [1]: > 1000 nM | Activity [8]: inactive

C[C@@H]1CC(=O)NN=C1c1ccc(Cl)c(Cl)c1
EC50 [9]: 5.6 nM | EC50 [1]: 4.5 nM | IC50 [12]: 8 nM | IC50 [13]: 14 nM | Ratio IC50/EC50 [15]: 2.4 | Ratio IC50/EC50 [16]: 2.4 | Activity [8]: inactive

C[C@@H]1CC(=O)NN=C1c1ccc(-c2cncnc2)cc1
Activity [10]: inactive | EC50 [1]: 13 nM | Activity [11]: inactive | remaining at 1 h [2]: 83% | remaining at 1 h, 1 µM [3]: 105% | fraction unbound at 5 h [4]: 0.44 | fraction unbound at 5 h [5]: 0.46 | remaining at 5 h [6]: 104% | remaining at 5 h [7]: 108% | Activity [8]: inactive

CCN(CC)c1ccc(C2=NNC(=O)CC2C)cc1N (centres undefined)
EC50 [1]: 240 nM | Activity [8]: inactive

C[C@@H]1CC(=O)NN=C1c1ccc(N2CCOCC2)c(Cl)c1
EC50 [1]: 4.5 nM | Activity [8]: inactive

C[C@@H]1CC(=O)NN=C1c1ccc(F)c(F)c1
Activity [10]: inactive | EC50 [1]: 22 nM | Activity [11]: inactive | Activity [8]: inactive
